From publication PMC4269301 (International journal of peptide research and therapeutics, 2014)
Square brackets hold non-standard residues; d marks the D form. Peptide text beside a SMILES is read from it. Nle = CCCC[C@H](N)C(=O)O

How the values were obtained:
GRK5 [1] = molecular target: T1, GRK5 (Homo sapiens, UniProt P34947); experiment: GRK5 phosphorylation of light-activated rhodopsin; format: biochemical; details: for inhibition at 100 µM: read-out: % Inhibition (100 μM) of GRK5 phosphorylation of rhodopsin; for Inhibition of GRK5 phosphorylation of rhodopsin: peptides 10, 30 and 100 μM, four or more experiments in duplicate
T1 sequence (P34947 whole entry): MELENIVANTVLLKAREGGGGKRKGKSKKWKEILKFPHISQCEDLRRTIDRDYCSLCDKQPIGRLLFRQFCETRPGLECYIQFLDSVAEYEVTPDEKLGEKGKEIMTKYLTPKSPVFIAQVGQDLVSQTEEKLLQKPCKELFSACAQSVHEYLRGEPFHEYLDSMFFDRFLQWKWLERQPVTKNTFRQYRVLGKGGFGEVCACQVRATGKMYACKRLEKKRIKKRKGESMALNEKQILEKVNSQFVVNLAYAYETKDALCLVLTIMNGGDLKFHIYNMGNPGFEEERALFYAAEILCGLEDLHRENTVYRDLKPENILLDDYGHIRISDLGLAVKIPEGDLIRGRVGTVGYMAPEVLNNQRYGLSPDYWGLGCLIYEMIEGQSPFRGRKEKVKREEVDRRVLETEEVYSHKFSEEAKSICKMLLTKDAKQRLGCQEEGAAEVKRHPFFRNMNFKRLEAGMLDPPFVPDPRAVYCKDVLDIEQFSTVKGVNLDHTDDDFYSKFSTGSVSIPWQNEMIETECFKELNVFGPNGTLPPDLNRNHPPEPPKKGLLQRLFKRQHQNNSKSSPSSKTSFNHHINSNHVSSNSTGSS

GRK2 [2] = molecular target: T2, GRK2 (Homo sapiens, UniProt P25098, S670A); experiment: GRK2 phosphorylation of light-activated rhodopsin; format: biochemical; details: peptides 10, 30 and 100 μM; four or more experiments in duplicate
T2 sequence (P25098 1-689 S670A): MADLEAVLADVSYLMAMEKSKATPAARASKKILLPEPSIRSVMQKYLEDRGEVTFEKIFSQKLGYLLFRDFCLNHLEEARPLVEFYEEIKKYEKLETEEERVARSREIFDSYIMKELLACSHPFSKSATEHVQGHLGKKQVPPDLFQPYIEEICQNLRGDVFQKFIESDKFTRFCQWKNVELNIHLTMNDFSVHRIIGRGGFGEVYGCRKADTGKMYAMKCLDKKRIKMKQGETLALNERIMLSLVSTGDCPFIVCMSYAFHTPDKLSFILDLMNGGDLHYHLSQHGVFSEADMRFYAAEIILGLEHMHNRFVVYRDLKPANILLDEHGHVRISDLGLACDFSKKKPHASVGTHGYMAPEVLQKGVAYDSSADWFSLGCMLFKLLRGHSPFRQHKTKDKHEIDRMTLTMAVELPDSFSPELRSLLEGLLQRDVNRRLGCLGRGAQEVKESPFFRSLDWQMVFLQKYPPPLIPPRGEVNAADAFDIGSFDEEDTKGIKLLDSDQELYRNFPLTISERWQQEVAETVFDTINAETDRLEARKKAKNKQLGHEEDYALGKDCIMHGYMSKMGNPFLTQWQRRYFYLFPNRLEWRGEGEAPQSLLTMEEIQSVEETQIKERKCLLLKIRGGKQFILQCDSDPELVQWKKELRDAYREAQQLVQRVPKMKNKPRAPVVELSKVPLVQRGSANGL
Summary of the method: (§1)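 Light-activated (475 nm, 30 s) rhodopsin, 0.5 μM, from urea-stripped bovine ROS. Kinase was purified GRK2 (His₆, S670A, Sf9/baculovirus, Ni-IMAC) or N-terminal His₆ full-length human GRK6, at 10–100 nM. Buffer: 20 mM Tris pH 7.5, 10 mM MgCl₂, 1 mM EDTA, 100 μM [γ³²P]ATP; peptides in DMSO (2–4 %). Ran 5 min, then SDS-PAGE and autoradiography. ≥4 experiments in duplicate, % of control.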

GRK6 [3] = experiment: GRK6 phosphorylation of light-activated rhodopsin; format: biochemical, human; details: peptides 10, 30 and 100 μM; four or more experiments in duplicate
Summary of the method: as §1

GRK7 = molecular target: T3, GRK7 (Homo sapiens, UniProt Q8WTQ7); experiment: GRK7 phosphorylation of light-activated rhodopsin; format: biochemical; details: peptides 10, 30 and 100 μM; four or more experiments in duplicate
T3 sequence (Q8WTQ7 1-553): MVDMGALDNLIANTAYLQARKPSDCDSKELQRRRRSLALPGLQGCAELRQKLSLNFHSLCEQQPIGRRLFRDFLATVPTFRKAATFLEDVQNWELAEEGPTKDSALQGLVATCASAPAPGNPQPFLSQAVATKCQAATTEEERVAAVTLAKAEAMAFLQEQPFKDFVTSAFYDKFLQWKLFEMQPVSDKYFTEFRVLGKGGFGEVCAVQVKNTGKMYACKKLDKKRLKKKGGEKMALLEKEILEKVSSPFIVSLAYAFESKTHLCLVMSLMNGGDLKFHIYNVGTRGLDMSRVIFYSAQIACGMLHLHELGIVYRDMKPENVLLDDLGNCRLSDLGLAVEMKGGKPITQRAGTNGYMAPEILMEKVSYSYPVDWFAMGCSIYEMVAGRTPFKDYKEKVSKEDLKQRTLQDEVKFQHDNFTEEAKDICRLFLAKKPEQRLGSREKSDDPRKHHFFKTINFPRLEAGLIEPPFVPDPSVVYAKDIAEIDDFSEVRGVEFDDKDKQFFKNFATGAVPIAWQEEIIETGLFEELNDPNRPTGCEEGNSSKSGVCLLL
Summary of the method: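 Substrate is urea-stripped bovine rod outer segment rhodopsin (0.5 μM in reaction buffer; 0.5–4 μM per legend), light-activated at 475 nm for 30 s. Peptides are dissolved in DMSO (2–4% final) and quantified by A280. Results are normalised to the no-peptide control as mean ± SEM.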

GRK2 [4] = molecular target: T2, GRK2; experiment: GRK2 phosphorylation of tubulin; format: biochemical; details: for Effect on GRK2 phosphorylation of tubulin, basal activity: 60 min
Summary of the method: (§2)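 Bovine brain tubulin 500 nM with 100 nM GRK2 (His₆, S670A, Sf9-expressed) or human His₆-GRK5; 20 mM Tris pH 7.5, 1 mM EDTA, 10 mM MgCl₂, 5 μM DTT, 100 μM [γ³²P]ATP; 60 min, 30 °C. 12 % SDS-PAGE; ³²P-tubulin counted from excised bands or by autoradiogram densitometry. Mean ± SEM, ≥4 experiments in duplicate, % of control; one-way ANOVA.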

GRK5 [5] = molecular target: T1, GRK5; experiment: GRK5 phosphorylation of tubulin; format: biochemical; details: for % inhibition of GRK5 phosphorylation of tubulin: 100 μM peptide, 100 nM GRK5, 60 min
Summary of the method: as §2

GRK6 [6] = details: ref previous study of the α9 peptide (Baameur et al. 2010); cited from earlier work

## CCCC[C@H](NC(=O)[C@H](CO)NC(C)=O)C(=O)N[C@@H](Cc1ccccc1)C(=O)N[C@@H](Cc1ccccc1)C(=O)N[C@@H](CC(=O)O)C(=O)N[C@@H](CCCNC(=N)N)C(=O)N[C@@H](Cc1ccccc1)C(=O)N[C@@H](CC(C)C)C(=O)N[C@@H](C)C(=O)N[C@@H](Cc1c[nH]c2ccccc12)C(=O)N[C@@H](CCCCN)C(=O)N[C@@H](Cc1c[nH]c2ccccc12)C(=O)N[C@@H](CC(C)C)C(=O)N[C@@H](CCC(=O)O)C(=O)N[C@@H](CCCNC(=N)N)C(N)=O [Peptide Q172A] (Ac-S[Nle]FFDRFLAWKWLER-NH2)
GRK5 [1]
  IC50: 15.1 ± 7.3 µM
  inhibition at 100 µM: 95%

## CCCC[C@H](NC(=O)[C@H](CO)NC(C)=O)C(=O)N[C@@H](Cc1ccccc1)C(=O)N[C@@H](Cc1ccccc1)C(=O)N[C@@H](CC(=O)O)C(=O)N[C@@H](C)C(=O)N[C@@H](Cc1ccccc1)C(=O)N[C@@H](CC(C)C)C(=O)N[C@@H](CCC(N)=O)C(=O)N[C@@H](Cc1c[nH]c2ccccc12)C(=O)N[C@@H](CCCCN)C(=O)N[C@@H](Cc1c[nH]c2ccccc12)C(=O)N[C@@H](CC(C)C)C(=O)N[C@@H](CCC(=O)O)C(=O)N[C@@H](CCCNC(=N)N)C(N)=O [Peptide R169A] (Ac-S[Nle]FFDAFLQWKWLER-NH2)
GRK5 [1]
  IC50: 7.2 ± 4.8 µM
  Inhibition of GRK5 phosphorylation of rhodopsin: inhibited
  inhibition at 100 µM: 98%
GRK2 [2]
  Inhibition of GRK2 phosphorylation of rhodopsin: less inhibition
GRK6 [3]
  Inhibition of GRK6 phosphorylation of rhodopsin: inhibited
GRK7
  Inhibition of GRK7 phosphorylation of rhodopsin: inhibited
GRK2 [4]
  IC50: ~30 µM
GRK2 [4]; 100 μM peptide, 0.5 μM tubulin, 100 nM GRK2, 60 min, 30 °C
  % inhibition of GRK2 phosphorylation of tubulin: 60–80%
GRK5 [5]
  IC50: ~30 µM
GRK5 [5]; 0.5 μM tubulin, 30 °C
  % inhibition of GRK5 phosphorylation of tubulin: 60–80%

## CCCC[C@H](NC(=O)[C@H](CO)NC(C)=O)C(=O)N[C@@H](Cc1ccccc1)C(=O)N[C@@H](Cc1ccccc1)C(=O)N[C@@H](CC(=O)O)C(=O)N[C@@H](CCCNC(=N)N)C(=O)N[C@@H](Cc1ccccc1)C(=O)N[C@@H](CC(C)C)C(=O)N[C@@H](CCC(N)=O)C(=O)N[C@@H](Cc1c[nH]c2ccccc12)C(=O)N[C@@H](CCCCN)C(=O)N[C@@H](Cc1c[nH]c2ccccc12)C(=O)N[C@@H](CC(C)C)C(N)=O [Peptide T2] (Ac-S[Nle]FFDRFLQWKWL-NH2)
GRK5 [1]
  IC50: 5.2 ± 2 µM
  inhibition at 100 µM: 98%

## CCCC[C@H](NC(=O)[C@H](CO)NC(C)=O)C(=O)N[C@@H](Cc1ccccc1)C(=O)N[C@@H](Cc1ccccc1)C(=O)N[C@@H](CC(=O)O)C(=O)N[C@@H](CCCNC(=N)N)C(=O)N[C@@H](Cc1ccccc1)C(=O)N[C@@H](CC(C)C)C(=O)N[C@@H](CCC(N)=O)C(=O)N[C@@H](Cc1c[nH]c2ccccc12)C(=O)N[C@@H](CCCCN)C(=O)N[C@@H](Cc1c[nH]c2ccccc12)C(N)=O [Peptide T3] (Ac-S[Nle]FFDRFLQWKW-NH2)
GRK5 [1]
  IC50: 6.1 ± 4.4 µM
  inhibition at 100 µM: 97%

## CCCC[C@H](NC(=O)[C@H](CO)NC(C)=O)C(=O)N[C@@H](Cc1ccccc1)C(=O)N[C@@H](Cc1ccccc1)C(=O)N[C@@H](CC(=O)O)C(=O)N[C@@H](CCCNC(=N)N)C(=O)N[C@@H](Cc1ccccc1)C(=O)N[C@@H](CC(C)C)C(=O)N[C@@H](CCC(N)=O)C(=O)N[C@@H](Cc1c[nH]c2ccccc12)C(=O)N[C@@H](CCCCN)C(=O)N[C@@H](Cc1c[nH]c2ccccc12)C(=O)N[C@@H](CC(C)C)C(=O)N[C@@H](CCC(=O)O)C(=O)N[C@@H](CCCNC(=N)N)C(N)=O [α9 (164–178)] (Ac-S[Nle]FFDRFLQWKWLER-NH2)
GRK5 [1]
  IC50: 15.9 ± 4.3 µM
  inhibition at 100 µM: 89%
GRK6 [6]
  Inhibition of GRK6 (previous study): no inhibition

## CCCC[C@H](NC(=O)[C@H](CCC(=O)O)NC(=O)[C@H](CC(N)=O)NC(=O)[C@H](CCC(N)=O)NC(=O)[C@H](Cc1c[nH]c2ccccc12)NC(=O)[C@@H]1CCCN1C(=O)[C@@H](NC(=O)[C@H](CO)NC(=O)[C@@H](NC(C)=O)C(C)C)[C@@H](C)CC)C(=O)N[C@H](C(=O)N[C@@H](CCC(=O)O)C(N)=O)[C@@H](C)CC [α10] (Ac-VSIPWQNE[Nle]IE-NH2)
GRK5 [1]
  Inhibition of GRK5 phosphorylation of rhodopsin: inhibited
GRK2 [2]
  Inhibition of GRK2 phosphorylation of rhodopsin: less inhibition
GRK6 [3]
  Inhibition of GRK6 phosphorylation of rhodopsin: inhibited
GRK7
  Inhibition of GRK7 phosphorylation of rhodopsin: inhibited
GRK2 [4]; 0.5 μM tubulin, 30 °C
  Effect on GRK2 phosphorylation of tubulin, basal activity: not significant
GRK5 [5]; 0.5 μM tubulin, 30 °C
  % inhibition of GRK5 phosphorylation of tubulin: ~ 45%

## Ac-FFDAFLQWK-NH2 [Peptide T5]
GRK5 [1]; 100 μM peptide, 0.5 μM light-activated rhodopsin, 100 μM ATP, 5 min
  % Inhibition (100 μM) of GRK5 phosphorylation of rhodopsin: 22%

## Ac-FFDRFLQWKWLER-NH2 [Peptide T1]
GRK5 [1]
  IC50: 23.9 ± 16 µM
  inhibition at 100 µM: 95%

## Ac-ILENLKDCGLF-NH2 [TCT, reference compound]
GRK5 [1]
  IC50: ~10 µM
  Inhibition of GRK5 phosphorylation of rhodopsin: showed inhibition
GRK2 [2]
  Inhibition of GRK2 phosphorylation of rhodopsin: relatively inactive
GRK6 [3]
  Inhibition of GRK6 phosphorylation of rhodopsin: showed inhibition
GRK7
  Inhibition of GRK7 phosphorylation of rhodopsin: showed inhibition
GRK2 [4]; 0.5 μM tubulin, 30 °C
  Effect on GRK2 phosphorylation of tubulin, basal activity: no significant effect
GRK5 [5]; 0.5 μM tubulin, 60 min, 30 °C
  Effect on GRK5 phosphorylation of tubulin, basal activity: no significant effect
